Measured values as given in ChEMBL document CHEMBL4480447, “Acrotrione: An Oxidized Xanthene from the Roots of Acronychia pubescens” (J Nat Prod, 2019).

Experiments:
[1] = Cytotoxicity against HEK293 cells assessed as growth inhibition after 72 hrs by resazurin dye-based fluorescence assay relative to control; assay type: cell-based; parameters: concentration or dose not given beside the values; conditions: human, read-out: GI
How it was run: (§1)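 HEK293 cells kept in DMEM with 10% FBS. Exposed to compound for 72 h at 37 °C, 5% CO2; 16-point dose-response, 40 μM to 0.4 nM final, three concentrations per log, from 10 mM DMSO stocks. Medium then replaced with 44 μM resazurin; fluorescence read after 5−6 h (ex/em 530/595 nm). Data normalized to puromycin (5 μM) and 0.4% DMSO controls; IC50 from four-parameter logistic fit.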

Plasmodium falciparum [2] = test: Antiplasmodial activity against drug-resistant Plasmodium falciparum Dd2 ring stage forms assessed as inhibition of parasite growth after 72 hrs by DAPI staining-based confocal microscopic analysis; assay type: functional, organism-based; conditions: Dd2, 72 h
How it was run: (§2)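 Compounds from 10 mM DMSO stocks, 16-point dose-response, 40 μM to 0.4 nM final. Incubation 72 h at 37 °C, 90% N2/5% CO2/5% O2. DAPI stain, confocal imaging. Percent inhibition normalized to puromycin 5 μM and 0.4% DMSO controls; IC50 by four-parameter logistic fit.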

Plasmodium falciparum [3] = test: Antiplasmodial activity against drug-sensitive Plasmodium falciparum 3D7 ring stage forms assessed as inhibition of parasite growth after 72 hrs by DAPI staining-based confocal microscopic analysis; assay type: functional, organism-based; conditions: 3D7, 72 h
[4] = Selectivity ratio of IC50 for Plasmodium falciparum Dd2 ring stage forms to IC50 for Plasmodium falciparum 3D7 ring stage forms; assay type: functional
How it was run: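 Sixteen-point dose-response, 40 μM to 0.4 nM final. Fit is four-parameter logistic on percent inhibition normalized to puromycin (5 μM) and 0.4% DMSO. Ratio is Dd2 IC50 over 3D7 IC50.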

Plasmodium falciparum [5] = test: Antiplasmodial activity against drug-sensitive Plasmodium falciparum 3D7 ring stage forms assessed as inhibition of parasite growth at 40 uM after 72 hrs by DAPI staining-based confocal microscopic analysis; assay type: functional; conditions: 3D7, 72 h, read-out: GI
How it was run: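 Exposed to compound for 72 h at 37 °C under 90% N2/5% CO2/5% O2. DAPI staining followed by confocal imaging. Percent inhibition normalized to puromycin (5 μM) and 0.4% DMSO controls.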

Plasmodium falciparum [6] = test: Antiplasmodial activity against drug-resistant Plasmodium falciparum Dd2 ring stage forms assessed as inhibition of parasite growth at 40 uM after 72 hrs by DAPI staining-based confocal microscopic analysis; assay type: functional; conditions: Dd2, 72 h, read-out: GI; how it was run: as §2
HEK293 = test: Cytotoxicity against HEK293 cells after 72 hrs by resazurin dye-based fluorescence assay; assay type: cell-based; conditions: Homo sapiens, HEK293, 72 h; how it was run: as §1
[7] = Selectivity index, ratio of IC50 for HEK293 cells to IC50 for drug-sensitive Plasmodium falciparum 3D7 ring stage forms; assay type: toxicity; conditions: human; read-out: Ratio IC50

For C[C@H]1[C@H](OC(=O)CCC(=O)O)O[C@@H]2O[C@@]3(C)CC[C@H]4[C@H](C)CC[C@@H]1[C@@]24OO3 [ARTESUNATE], the inhibition at 72 h [1] was 62.5% and the IC50 (Plasmodium falciparum [2]) was 3.3 nM.
With CCN(CC)CCCC(C)Nc1ccnc2cc(Cl)ccc12 (stereo not drawn) [CHLOROQUINE] the inhibition at 72 h [1] was 53.2%.
For COc1c(CC=C(C)C)c2c(c(O)c1C(C)=O)[C@H](CC(C)C)[C@H]1C(=O)C(C(C)=O)=C3O[C@@H](C(C)(C)O)C[C@@]3(O)[C@@]1(O)O2, the inhibition at 72 h [1] was 80.7%, the IC50 (Plasmodium falciparum [3]) was 2700 nM and the “Ratio IC50” value [4] was 1.7. It also gave an IC50 (Plasmodium falciparum [2]) of 4700 nM.
COc1c(CC=C(C)C)c(O)c(C=O)c(O)c1C(C)=O [ACRONYCULATIN A] gave an inhibition at 72 h [1] of 7.4%, an inhibition of growth at 40 µM (Plasmodium falciparum [5]) of 37.5% and an inhibition of growth at 40 µM (Plasmodium falciparum [6]) of 19.8%.
In the case of COc1ccc(C[C@H](N)C(=O)N[C@H]2[C@@H](O)[C@H](n3cnc4c(N(C)C)ncnc43)O[C@@H]2CO)cc1 [PUROMYCIN], the IC50 (HEK293) is reported as 694 nM, the IC50 (Plasmodium falciparum [3]) is reported as 70.2 nM and the “Ratio IC50” value [4] is reported as 1.1. The selectivity ratio [7] was 9.9 and the IC50 (Plasmodium falciparum [2]) was 74.7 nM.
For C[C@H]1[C@@H](O)O[C@@H]2O[C@@]3(C)CC[C@H]4[C@H](C)CC[C@@H]1[C@@]24OO3 [ARTENIMOL], the inhibition at 72 h [1] was 41.1% and the “Ratio IC50” value [4] was 1.8.
CCc1nc(N)nc(N)c1-c1ccc(Cl)cc1 [PYRIMETHAMINE] gave an inhibition at 72 h [1] of 52% and an IC50 (Plasmodium falciparum [3]) of 7.7 nM.
With COc1ccc2nc3cc(Cl)ccc3c(Nc3cc(CN4CCCC4)c(O)c(CN4CCCC4)c3)c2n1 [PYRONARIDINE] the IC50 (HEK293) was 1990 nM, the IC50 (Plasmodium falciparum [3]) was 8.2 nM and the “Ratio IC50” value [4] was 1.3. For the same compound, the selectivity ratio [7] was 246 and the IC50 (Plasmodium falciparum [2]) was 11 nM.
With COc1c(CC=C(C)C)c(O)cc(O)c1C(C)=O the inhibition at 72 h [1] was 79.1%, the IC50 (Plasmodium falciparum [3]) was 1800 nM and the “Ratio IC50” value [4] was 1.7. The IC50 (Plasmodium falciparum [2]) was 3100 nM.
